Rows were chosen to be rich in hits. Some 3.1% of all compounds tested hit in one or more screens of this group.
OX1R antag-1 = blocks the human orexin 1 receptor; inhibition, % at 6.6 µM; OX1R-expressing cells, FRET antagonist read-out; actives 1.8% (n = 330,000); O43613; in the data active = inhibition mostly above about 38%, no sharp cut-off; inactive = mostly below about 40%
Target sequence (O43613 whole entry, looked up): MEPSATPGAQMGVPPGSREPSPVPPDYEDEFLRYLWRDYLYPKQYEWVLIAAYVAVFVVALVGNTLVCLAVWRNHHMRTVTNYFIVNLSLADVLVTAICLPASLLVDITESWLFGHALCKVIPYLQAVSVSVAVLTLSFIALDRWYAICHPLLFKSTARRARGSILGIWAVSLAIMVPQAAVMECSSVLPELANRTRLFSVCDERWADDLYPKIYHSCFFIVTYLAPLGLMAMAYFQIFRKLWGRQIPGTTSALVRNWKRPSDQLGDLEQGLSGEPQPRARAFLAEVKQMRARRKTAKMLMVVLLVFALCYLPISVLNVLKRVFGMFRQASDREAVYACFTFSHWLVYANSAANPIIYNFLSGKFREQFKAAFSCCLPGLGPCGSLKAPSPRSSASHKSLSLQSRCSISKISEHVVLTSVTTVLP
CHO parental Ca = signal in parental CHO cells, OX1R antagonist counter-screen. parental CHO-K1, ATP-induced calcium, Fluo-8 fluorescence. inhibition, % at 5.6 µM. actives 0.63% (n = 330,000). AID 463079;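 active = inhibition above that plate's mean sample inhibition plus 3 SD, cut at about 26% in these data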
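Test system: parental CHO cells; detection: calcium-sensitive Fluo-8 fluorescence; evaluation: percent inhibition of calcium signal; also added: ATP as calcium-mobilizing challenge; repeats: one well per compound; control set: ATP-challenged DMSO wells low, unchallenged DMSO wells high; compound: single nominal dose of 5.6 µM per compound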
OX1R antag-2 = human HCRTR1 antagonism; actives 0.43% (n = 330,000); O43613; CHO/OX1R cells, Fluo-8 calcium fluorescence, orexin A; inhibition, % at 5 µM;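 active = inhibition above its plate's threshold, mean inhibition of all tested compounds on the plate plus 3 SD, cut at about 37% in these data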
GPR7 antagonist = human neuropeptides B/W receptor 1 antagonism; P48145; GPR7-expressing cells, fluorescence antagonist assay; inhibition, % at 4.4 µM; actives 1.1% (n = 290,000); in the data active = inhibition above about 16%, passing the limit was not always enough;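 note: cells stimulated with the agonist NPW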
GalR3 antag = blocks the human galanin receptor 3 | HEK293 GalR3-CNG cAMP membrane potential fluorescence; galR3 body fused to GalR1 C-terminus | actives 0.44% (n = 360,000) | O60755 | AID 651719 | inhibition, % at 3 µM;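 active = inhibition above the screen-wide average plus 3 SD, cut at about 13% in these data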;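 note: forskolin and galanin both at EC90 stimulate the cells; cAMP rise reported by CNG channel membrane potential dye signal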
Target sequence (O60755 1-299 limits assumed): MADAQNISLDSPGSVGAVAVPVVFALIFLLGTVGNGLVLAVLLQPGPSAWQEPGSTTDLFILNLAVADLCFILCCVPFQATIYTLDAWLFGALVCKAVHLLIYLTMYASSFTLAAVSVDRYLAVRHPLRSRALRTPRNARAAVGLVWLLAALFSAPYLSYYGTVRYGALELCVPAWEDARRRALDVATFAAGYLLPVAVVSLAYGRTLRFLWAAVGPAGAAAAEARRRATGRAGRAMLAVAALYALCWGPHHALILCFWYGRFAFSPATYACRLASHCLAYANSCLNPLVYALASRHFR
A number is an active result; 0 = inactive; - = not tested or not shown.

SMILES | OX1R antag-1 | CHO parental Ca | OX1R antag-2 | GPR7 antagonist | GalR3 antag
CC1CC1C(=O)OCC(=O)NC(=O)c1ccc(C(C)(C)C)cc1 (stereo not given) | 0 | 0 | 0 | - | 0
COc1ccc(NC(=O)CN(C)S(=O)(=O)c2ccc(Cl)cc2)cc1Cl | 0 | 0 | 0 | 0 | 0
O=C(CSc1cccc[n+]1[O-])Nc1ccc([N+](=O)[O-])cc1Cl | 65.3 | 0 | 0 | 0 | 0
COc1ccc(C(=O)Oc2ccc3oc(=O)sc3c2)cc1 | 0 | 57.0 | 0 | 0 | 0
COc1ccccc1OCCCc1c(C)n[nH]c1C | 0 | 0 | 0 | 0 | 0
COc1ccc(N2CCN(C(=O)c3cc(N4C(=O)C5C6CCC(C6)C5C4=O)ccc3Cl)CC2)cc1 (stereo not given) | 0 | 0 | 0 | 20 | 0
CC(C)CN(C(=O)CCCOc1ccc(Cl)cc1Cl)c1c(N)n(Cc2ccccc2)c(=O)[nH]c1=O | 39 | 0 | 0 | - | 0
O=C(O)c1ccc2c(c1Nc1ccccc1)C(=O)c1ccccc1C2=O | 0 | 0 | 0 | 0 | 0
O=C(CSc1n[nH]c(=O)[nH]c1=O)c1cccc([N+](=O)[O-])c1 | 48 | 0 | 0 | 0 | 0
O=[N+]([O-])c1ccc(S(=O)(=O)CC(CN2CCOCC2)N2CCOCC2)cc1 (stereo not given) | 49 | 0 | 0 | 0 | 0
O=C(c1ccccc1)N1CCC2CCN(CCc3ccccc3)CC21 (stereo not given) | - | - | - | - | 0
Cc1ccccc1C(=O)Oc1ccc2ccc(O)cc2c1 | 0 | 65.9 | 0 | 0 | 0
C=CCN1N=C(c2ccc(NC(=O)c3ccccc3)cc2)CSC1=O | 0 | 47 | 0 | 0 | 0
COc1ccc(OCCSc2nc3ccccc3n2CCC(=O)O)cc1 | 54 | 0 | 0 | 0 | 0
O=c1c(O)c(-c2cccs2)oc2ccc(Cl)cc12 | 0 | 70.5 | 91.6 | 23.9 | 0
Cn1ccc(NC(=O)c2ccc([N+](=O)[O-])cc2)n1 | 29 | 0 | 0 | - | 0
COc1ccccc1N(CC(=O)NCCSCc1ccc(C)cc1)S(=O)(=O)c1ccccc1 | 60 | 0 | 0 | 0 | 0
O=C(Cc1ccc(F)cc1)Nc1nc(-c2ccc(F)c(F)c2)cs1 | - | - | - | 0 | 0
O=C(Cn1ncc(Cl)c(Cl)c1=O)N1CCN(S(=O)(=O)c2ccc3ccccc3c2)CC1 | 0 | 30.8 | 0 | 39.8 | 0
OC(c1cc(F)cc(Cl)c1)c1ncc(-c2ccccc2C(F)(F)F)[nH]1 (stereo not given) | - | - | - | - | 0
Cn1cnnc1SCC(=O)Nc1ncc([N+](=O)[O-])s1 | 35 | 0 | 0 | - | 0
CN1CCC(N(C)CC(=O)Nc2ccc3c(c2)OC(F)(F)O3)CC1 | 0 | 0 | 0 | 0 | 0
COc1cccc2sc3cc(NCc4ccc5c(c4)OCO5)ccc3c(=O)c12 | 0 | 0 | 0 | - | 0
COc1ccccc1-c1nnc(SCC(=O)Nc2ccc(N3CCOCC3)cc2)n1N | 0 | 0 | 0 | - | 0
CCOC(=O)c1cccc(NC(=O)c2cc3ccccc3o2)c1 | - | - | - | 0 | 0
SMILES | OX1R antag-1 | CHO parental Ca | OX1R antag-2 | GPR7 antagonist | GalR3 antag
COC(=O)CCCC1=CC2=CC(=O)C(C)(OC(=O)c3cccs3)C(=O)C2=CN1CCCOC(C)C (stereo not given) | 63.2 | 0 | 0 | - | 0
COc1ccc(CCn2c(=N)c(C(=O)NCC3CCCO3)cc3c(=O)n4ccccc4nc32)cc1 (stereo not given) | 58 | 0 | 0 | 0 | 0
O=C(N/N=C/c1cc([N+](=O)[O-])ccc1Cl)c1cnccn1 | 71.5 | 0 | 0 | 0 | 0
COc1cccc(CCc2nnc(N)s2)c1 | 0 | 0 | 0 | 0 | 0
O=C(NCc1cccnc1)c1ccc(COc2ccc(Cl)cc2Cl)o1 | 0 | 0 | 0 | 0 | 0
O=[N+]([O-])c1ccc(N2CCN(C(=S)NC3CCCCC3)CC2)cc1 | 0 | 33 | 49 | 0 | 0
COc1ccc(OCC(=O)Nc2c3c(nn2-c2ccccc2)CS(=O)(=O)C3)cc1 | 0 | 0 | 0 | 0 | 0
O=C(Cn1cnc2cc([N+](=O)[O-])ccc2c1=O)NCCc1ccc(F)cc1 | 0 | 0 | 0 | 0 | 0
CSc1ncccc1C(=O)Nc1ccccc1N1CCOCC1 | 0 | 0 | 0 | - | 0
Cc1cccc(Nc2ccc3nonc3c2[N+](=O)[O-])c1C | 0 | 0 | 0 | 0 | 0
O=C(Nc1ccc(S(=O)(=O)N2CCOCC2)cc1)c1ccc(F)cc1 | 0 | 0 | 0 | 0 | 0
O=C(Nc1nc(-c2ccccc2)cs1)c1ccc2c(=O)n3c(nc2c1)CCCCC3 | 51 | 0 | 0 | 0 | 0
CC(C)C(=O)Nc1ccc2nn(-c3ccccc3)nc2c1 | 63.1 | 0 | 0 | 0 | 0
COc1ccc2nc(-c3ccco3)c(-c3ccco3)nc2c1 | 0 | 0 | 0 | 0 | 0
C/C(=N\N=c1/sc2ccccc2n1C)c1ccccn1 | 62 | 0 | 0 | 0 | 0
CSc1ccc2c(c1)C(N1CCN(C)CC1)Cc1ccc(F)cc1S2 (stereo not given) | 0 | 0 | 0 | - | 0
COc1ccc(OCC(O)CNC(C)c2ccccc2)cc1 (stereo not given) | 0 | 0 | 0 | 0 | 0
COc1cc(Cl)ccc1OCc1cc(C(=O)N2CCN(C3CCCCC3)CC2)no1 | - | - | - | - | 0
O=C1COc2ccc(C(=O)COC(=O)c3ccc4ccccc4n3)cc2N1 | 0 | 0 | 0 | 0 | 0
Cc1c(C(=O)N/N=C/c2ccccc2)sc(=S)n1C | 91.5 | 0 | 0 | 0 | 0
Cc1cccc(NC(=O)C2CCCN2S(=O)(=O)c2ccc(Cl)cc2)n1 (stereo not given) | 76 | 0 | 0 | 0 | 0
Cc1ccc(S(=O)(=O)CC(=O)Nc2nc(C(C)(C)C)cs2)cc1 | 0 | 0 | 0 | 0 | 0
COC(=O)c1ccccc1NC(=O)CN1C(=O)C2CCCN2c2ncc(Cl)cc21 (stereo not given) | 0 | 0 | 0 | 0 | -
Cc1sc2ncnc(NCC3CCCO3)c2c1C (stereo not given) | 0 | 0 | 0 | 0 | 0
C#CCNC(=O)C1=C[C@@H](C2CC2)C[C@@H](OCc2ccc(CO)cc2)O1 | 0 | 0 | 0 | 0 | 0
SMILES | OX1R antag-1 | CHO parental Ca | OX1R antag-2 | GPR7 antagonist | GalR3 antag
CCn1c2ccccc2c2cc(NC(=O)CSc3nnc(-c4ccccc4OC)n3N)ccc21 | 56 | 0 | 0 | 0 | 0
COc1cc2c(C#CCCO)c(-c3ccsc3)oc(=O)c2cc1OC | 61.4 | 0 | 0 | - | 0
Cc1ccccc1N1C(=O)c2cccc3cccc(c23)C1=O | 0 | 0 | 0 | 0 | 0
CC1CCCN(C2=C(NS(=O)(=O)c3ccc(Br)cc3)C(=O)c3ccccc3C2=O)C1 (stereo not given) | 0 | 0 | 0 | 0 | 0
CN(Cc1ccco1)S(=O)(=O)c1nnc(NC(=O)c2cccc(Cl)c2)s1 | 0 | 29 | 0 | 0 | 0
O=[N+]([O-])c1cc(/C=N/NC(=S)Nc2ccccc2Cl)ccc1Cl | 0 | 0 | 0 | 30 | 0

Screening data: PubChem, The Scripps Research Institute Molecular Screening Center
